Experimental data from the RNAGym collection of RNA variant scans (doi:10.1126/science.aae0568).
Fewer inactive variants are shown than the library holds.

B1: tRNA (parent)
chain: GUUCCGUUGGCGUAAUGGUAACGCGUCUCCCUCCUAAGGAGAAGACUGCGGGUUCGAGUCCCGUACGGAACG

Variants of: B1
Assay: yeast fitness relative to wild type (ratio to wild type); higher = fitter; tRNA-Arg(CCU), competitive growth, 37 C, YPD
Summary of the method: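 Variants of the tRNA-Arg(CCU) gene, chemically synthesised with a 3% per-site mutation rate at 69 sites, were placed at the native genomic locus in Saccharomyces cerevisiae. The pooled strains were competed in YPD at 37°C for 24 hours in six parallel replicates. Gene amplicons from the start population and from each end population were read by 100-nucleotide paired-end sequencing. Darwinian fitness relative to wild type came from changes in genotype frequencies; genotypes needed ≥ 100 starting reads, and estimates < 0.5 were set to 0.5.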

Going from GUUCCGUUGGCGUAAUGGUAACGCGUCUUCCUCCUAAGGAGAUGACUGCGGGUUCGAGUCCCGUACGGCACG [C29U A43U A69C] to GUUCCGUUGGCGUAAUGGUAACGCGUCUUCCUACUAAGGAGAAGACUGCGGGUUCGAGUCCCGUACGGAACG [C29U C33A], the yeast fitness falls from 0.735 to 0.7.

GUUCCGUUGGCGUAAUGGUAACGCGUCUGCCUCCCAACGAGAAGACUGCGGGUUCGGGUCCCGUACGGAACG [C29G U35C G38C A57G] and GUUCCGUUGGCGUAAUGGUAACGCGUCUUCCUCCUAAGGAGAAGACUGCGGGUUCGAGUCCCGUCCGGCACG [C29U A65C A69C] cannot be ordered by yeast fitness: at most 0.5 for the first, at most 0.5 for the second.

Going from GUUCCGUUGGCGUAAUGGUAACGCGUCUUACUCCUAAGGAGAAGACUGCGGGUUCGAGUCCCGUUCGGAACG [C29U C30A A65U] to GUUCCGUUGGCGUAAUGGUAACGCGUCUUCCUCCUAAGGAGACGACUGCCGGUUCGAGUACCGUACGGAACG [C29U A43C G50C C60A], the yeast fitness rises from at most 0.5 to 0.634.

Going from GUUCCGUUGGCGUAAUGGUAACGCGUCUUCCUCCUAAGGAGAAGCCUGCGGGUUCGAGUCCCAUACGGAACG [C29U A45C G63A] to GUUCCGUUGGCGUAAUGGUAACGCGUCUUCCUCCUAAGGAGAAGACUGCGGGUUCGAGUCCCGUUCGGAACG [C29U A65U], the yeast fitness rises from 0.578 to 0.754.

Going from GUUCCGUUGGCGUAAUGGUAACGCGUCUGCCUCCUAAGGAGAAGACAGCGGGUUCGAGUCCCGUAAGGAACG [C29G U47A C66A] to GUUCCGUUGGCGUAAUGGUAACGCGUCUUCCUCCUAAGGAGAAGACUGCGGGUUCGAGUCCCGUACGGAACG [C29U], the yeast fitness rises from 0.532 to 0.989.

GUUCCGUUGGCGUAAUGGUAACGCGUCUUCCUCCUUAGGAGAAGACUGCGGGUUCGGAUCCCGUACGGAACG [C29U A36U A57G G58A] and GUUCCGUUGGCGUAAUGGUAACGCGUCUUCCUCCUAAGGAGUUGACUGCGGGUUGGAGUCCGGUACGGAACG [C29U A42U A43U C55G C62G] cannot be ordered by yeast fitness: at most 0.5 for the first, at most 0.5 for the second.

First: GUUCCGUUGGCGUAAUGGUAACGCGUCUUCUUCCUAAGGAGAAGACUGCGGGUUCGAGUCCCGUACGGAACG [C29U C31U]
Second: GUUCCGUUGGCGUAAUGGUAACGCGUCUGCCUCCUAAGGAGAAGACGGCGGGUUCGGGUCCCGUACGGUACG [C29G U47G A57G A69U]
The yeast fitness of the first is higher: 0.846 for the first, at most 0.5 for the second.

First: GUUCCGUUGGCGUAAUGGUAACGCGUCUUCCUCCUAAGGAGAAGACUGCGGGUUCGAGUCCCGUACGGAGCG [C29U A70G]
Second: GUUCCGUUGGCGUAAUGGUAACGCGUCUUCAUCCUAAGGCGAAGACUGCGGAUUCGAGUCACGUACGGAACG [C29U C31A A40C G52A C61A]
The yeast fitness of the first is higher: 0.887 for the first, at most 0.5 for the second.

GUUCCGUUGGCGUAAUGGUAACGCGUCUUCCUCCUAAGGGGAAGACUGCGGGUUCGAGUGCCGUACGGAACG [C29U A40G C60G] and GUUCCGUUGGCGUAAUGGUAACGCGUCUGCCUCCCAAGGAGAAGACUGCGGGUCCGAGUCACGUACGGAACG [C29G U35C U54C C61A] cannot be ordered by yeast fitness: at most 0.5 for the first, at most 0.5 for the second.

First: GUUCCGUUGGCGUAAUGGUAACGCGUCUUCCUCCUAAGGAGACGACUGCGGGUUCGAGUCCCAUACGGAACG [C29U A43C G63A]
Second: GUUCCGUUGGCGUAAUGGUAACGCGUCUUCCUCCUAAGGAGAAGUCUGCGGGUUCGAGUCCCGUCCGGAACG [C29U A45U A65C]
The yeast fitness of the first is higher: 0.699 for the first, 0.544 for the second.

First: GUUCCGUUGGCGUAAUGGUAACGCGUCUGCCUCCUAAGGAGAAGACUGCGGGUUCGAGGCCCGCACGGAACG [C29G U59G U64C]
Second: GUUCCGUUGGCGUAAUGGUAACGCGUCUUCAUCCUAACGAGAAGACUGCGGGUUCGAGUCCCGUACGGAACG [C29U C31A G38C]
The yeast fitness of the first is higher: 0.549 for the first, at most 0.5 for the second.

First: GUUCCGUUGGCGUAAUGGUAACGCGUCUUCCUCCUGAGGAGAAGACUGCGGGUCCGAGUCCCGUACGGAACG [C29U A36G U54C]
Second: GUUCCGUUGGCGUAAUGGUAACGCGUCUUCCUCCUAAGGAGUUGACUGCGGGUUCGCGUCCCGUACGGAGCG [C29U A42U A43U A57C A70G]
The yeast fitness of the first is lower: 0.542 for the first, 0.577 for the second.

GUUCCGUUGGCGUAAUGGUAACGCGUCUUACUCCUAAGGAGAAGACUGCGGGUUCGAGGCCCGUACGGAACG [C29U C30A U59G] and GUUCCGUUGGCGUAAUGGUAACGCGUCUUCCUCCUAAGGUGAAGACUGCGGGAUCGAGUACCGUGCGGAACG [C29U A40U U53A C60A A65G] cannot be ordered by yeast fitness: at most 0.5 for the first, at most 0.5 for the second.

Compared with GUUCCGUUGGCGUAAUGGUAACGCGUCUUCCUCCUAAGGAGUUGACUGCGGGUUGGAGUCCCGUACGGAACG [C29U A42U A43U C55G], GUUCCGUUGGCGUAAUGGUAACGCGUCUUCUUCCUAAGGACAAGACUGCGGGUUCGAGUCCCGUGCGGAACG [C29U C31U G41C A65G] is higher in yeast fitness: 0.545 for the first, 0.609 for the second.

Going from GUUCCGUUGGCGUAAUGGUAACGCGUCUUCAUCCUAAGGAGAAAACUGCGGGUUCGAGUCCCGUACGGAACG [C29U C31A G44A] to GUUCCGUUGGCGUAAUGGUAACGCGUCUUCCUCCUAAGGAGUAGCCUGCGGGUUCGAGUCCCGUACGGAACG [C29U A42U A45C], the yeast fitness falls from 0.885 to 0.51.

First: GUUCCGUUGGCGUAAUGGUAACGCGUCUUCCUCCUAAGGAGAUGACUGCGGGUUCGAGUCCCGUACGGACCG [C29U A43U A70C]
Second: GUUCCGUUGGCGUAAUGGUAACGCGUCUUCUUCCUAAGGAGAAGACUGCGGGUGCGAGUCCCGUUCAGAACG [C29U C31U U54G A65U G67A]
The yeast fitness of the first is higher: 1.01 for the first, 0.565 for the second.

Going from GUUCCGUUGGCGUAAUGGUAACGCGUCUUCCUCCUAAGGAGAAGACUGCGGGUUCGGGUGCCGCACGGAACG [C29U A57G C60G U64C] to GUUCCGUUGGCGUAAUGGUAACGCGUCUUCCUCCUAAGGAGAAGACUGCGGGUUCGAGUCCCGUACGGCACG [C29U A69C], the yeast fitness rises from 0.609 to 0.939.

GUUCCGUUGGCGUAAUGGUAACGCGUCUUCCUAUUAAGGAGAAGACUGCGCGUUCGAGUCCCGAAUGGCACG [C29U C33A C34U G51C U64A C66U A69C] and GUUCCGUUGGCGUAAUGGUAACGCGUCUGCCUCCCAAGGAGAAGACUGCGGGUCCGAGUCCCGCACGGAACG [C29G U35C U54C U64C] cannot be ordered by yeast fitness: at most 0.5 for the first, at most 0.5 for the second.

First: GUUCCGUUGGCGUAAUGGUAACGCGUCUUCCUCCUAAGGAGAAGACUGCGGGUUCGAGUCCCGUCGGGAACG [C29U A65C C66G]
Second: GUUCCGUUGGCGUAAUGGUAACGCGUCUUCCUCCUAAGGAGACGACUGCGAGUUCGAGUCCCGUACGGAACG [C29U A43C G51A]
The yeast fitness of the first is higher: 0.57 for the first, at most 0.5 for the second.
